This is a sample that favours compounds with a hit; in the whole collection about 4.7% have one here.
aSyn 5UTR inh = 5' untranslated region of α-synuclein, MLPCN primary screen; inhibition, % (tested at 7.5 µM); actives 0.82% (n = 300,000); alpha-synuclein 5'UTR reporter, inhibitor activity; in the data active = inhibition above about 60%;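 also: H4 neuroglioblastoma cells stably carrying SNCA 5'UTR luciferase fusion; 0% = DMSO wells and 100% = positive control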
Mdm2 MdmX PPI = human Mdm2/MdmX binding inhibition. O15151+Q00987. inhibition, % at 8 µM. actives 3% (n = 330,000). SaOS-2 split-luciferase Mdm2/MdmX complementation, luminescence;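 active = inhibition of at least 50% at 8 µM in the primary screen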
Jurkat NFkB inh = lowers PMA/ionomycin-induced NF-kB signal in Jurkat cells; AID 435003; PMA/ionomycin-induced NF-kB luciferase reporter, luminescence; inhibition, % at 4 µM; actives 0.53% (n = 330,000); in the data active = inhibition above about 50%
697 NFkB inh = inhibitors of the PMA/ionomycin-induced NF-kB reporter in 697 B cells; 697 B-cell NF-kB luciferase reporter, 16 h; actives 0.33% (n = 330,000); inhibition, % at 4 µM; in the data active = inhibition above about 35%
VIM-2 inh = inhibitors of Pseudomonas aeruginosa VIM-2 metallo-beta-lactamase; actives 0.89% (n = 290,000); AID 1527; inhibition, % at 5.6 µM; purified VIM-2, nitrocefin hydrolysis, epi-absorbance fluorescence;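 active = inhibition above the mean of all tested compounds plus 3 SD, cutoff set per screening run, cut at about 7.5% in these data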;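 also: red hydrolysis product quenches plate fluorescence so inhibitors raise well fluorescence; 0% = enzyme with DMSO and 100% = DMSO without enzyme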
IMP-1 inh = blocks Pseudomonas aeruginosa IMP-1 metallo-beta-lactamase | inhibition, % at 5.6 µM | purified IMP-1, nitrocefin hydrolysis, epi-absorbance fluorescence | actives 0.45% (n = 290,000);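 active = inhibition above the mean plus 3 SD of all compounds in the same screening run, cut at about 4.5% in these data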;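 also: 0% = IMP-1 with DMSO and 100% = DMSO wells lacking enzyme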
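System: Purified IMP-1 | Read-out basis: Percent enzyme inhibition | Controls: IMP-1 with DMSO as 0%, enzyme-free DMSO as 100% | Replicates: One well per compound | Doses: 5.6 µM nominal single concentration | Detection: Epi-absorbance fluorescence, 480 nm excitation, 530 nm emission | Incubation: 25 °C, 15 min preincubation, 25 min reaction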
Mdm2 MdmX conf = human Mdm2/MdmX binding inhibition, confirmed. actives 55% (n = 10,000). luminescent assay. inhibition, % at 8 µM. shares compounds with Mdm2 MdmX PPI; in the data active = inhibition above about 40%
FLuc counter = inhibits full-length luciferase, flagging false Mdm2/MdmX hits; inhibition, % at 8 µM; shares compounds with Mdm2 MdmX PPI; SaOS-2 full-length luciferase counterscreen, luminescence; actives 77% (n = 6,200);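 active = mean inhibition at 8 µM reaching about 37%, which flags the compound as non-specific, limit read from the data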;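 also: p53-null SaOS-2 cells with luciferase driven by a doxycycline-inducible promoter; compound on cells about two nights before reading with doxycycline added after day one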
Active calls of the source: *; / = not tested or not shown.

SMILES	aSyn 5UTR inh	Mdm2 MdmX PPI	Jurkat NFkB inh	697 NFkB inh	VIM-2 inh	IMP-1 inh	Mdm2 MdmX conf	others
COCc1cc(=O)[nH]c(/N=C(\N)Nc2cccc(C)c2)n1	11.1	30.5	17.8	12.5	-1.6	1.1	/
COC(=O)c1c(NC(=O)c2ccc(OC(C)C)cc2)sc2c1CC(C)(C)NC2(C)C	103.2*	93.7*	19.2	-12.4	2.1	1.2	76.5*	FLuc counter=23.6
CCCOc1c(OC)cccc1C1CC(=O)Nc2cc3c(cc21)OCO3 (configuration not stated)	-2.7	54.6*	12.3	-18.8	-1.9	-3.1	51.4*	FLuc counter=68.2*
CCN(CC)CCCN=C1N[C@@H](c2cccc(C(F)(F)F)c2)C(C(=O)OC)=C(C)N1CC	/	99.6*	10.5	15.9	/	/	74.5*	FLuc counter=30.4
COc1ccc(Oc2nc3c(c(=O)n(C)c(=O)n3C)n2C)cc1	-14.2	36.6	3.4	-33.0	2.3	-2.9	/
CC(=O)Nc1nc2ccccc2n1Cc1ccccc1Cl	86.6*	66.7*	-9.6	-23.7	-4.2	-4.1	59.5*	FLuc counter=66.7*
Cc1cc(C(=O)NNC(=O)CN2C(=O)NC3(CCCCC3)C2=O)c(C)o1	/	-8.0	10.6	17.4	/	/	/
COC(=O)C1=C(C)N(Cc2ccccc2)C(=NCc2cccc(Cl)c2)N[C@H]1c1ccccc1	/	88.7*	3.3	20.1	/	/	34.0
COCCNC(=O)CCC1CCN(Cc2ccc(-c3ccccc3)cc2)CC1	14.9	-3.6	17.8	3.4	-2.0	-1.7	/
Cc1ccc(S(=O)(=O)Nc2cccc3ncccc23)cc1	21.2	1.6	-5.3	-4.0	-2.9	-2.5	/
O=C1/C(=C/c2ccccc2Cl)SC(=S)N1CCC(=O)N1CCCCC1CCO (configuration not stated)	-30.8	52.8*	19.2	2.9	4.5	1.2	23.7
O=C(COc1ccc(F)cc1)NCC1(N2CCCCC2)CCCCC1	/	12.6	-13.8	2.0	/	/	/
O=C1/C(=N\S(=O)(=O)c2cccs2)C([n+]2ccccc2)=C([O-])c2ccccc21	50.1	26.3	7.9	-43.4	-0.5	-1.1	/
CC(=O)OC[C@H]1O[C@@H](O[C@H]2C[C@]3(C)C(C[C@@H](O)C4C([C@]5(C)CC[C@@H](C(C)(C)O)O5)CC[C@]43C)[C@@]3(C)CC[C@H](O)C(C)(C)C23)[C@H](O[C@@H]2O[C@@H](C)[C@H](O)[C@@H](O)[C@H]2O)[C@@H](O)[C@@H]1O (some centres not stated)	/	14.1	-0.2	15.0	/	/	/
CCOC(=O)C1C(C(=O)OC)=C(C2=CCCCC2)c2ccccc2N1S(=O)(=O)C(F)(F)F (configuration not stated)	/	13.6	/	12.0	/	/	/
Cc1ccc(N2CC(C(=O)Nc3c4c(nn3C(C)(C)C)CS(=O)(=O)C4)CC2=O)cc1C (configuration not stated)	0.5	17.2	7.6	-10.1	-4.1	-1.0	/
Cc1ccc(-n2nc3c(=O)n(CC(=O)NCc4ccccc4)nc(C)c3c2C)cc1	40.4	3.2	25.0	2.6	0.3	-1.9	/
Cc1cc(C)cc(NC(=O)CSc2nc3nc(C)cc(C)c3c(=O)[nH]2)c1	/	48.3	-12.8	-6.0	/	/	/
COc1ccc(-n2c(C)c([N+](=O)[O-])c3ccc(O)c(CN4CCCCC4)c32)cc1	3.3	77.3*	1.4	-44.3	-2.4	-4.2	58.4*	FLuc counter=28.9
O=C(COC(=O)c1ccc2c(c1)S(=O)(=O)N=C1CCCCCN12)NCc1cccs1	-5.8	-9.1	8.6	13.9	-2.2	-4.3	/
Cc1ccc(-n2nc3c(N4CCC(C(=O)NCCc5cccs5)CC4)nnc(C)c3c2C)cc1	90.3*	54.5*	36.7	-41.0	-0.2	-3.3	37.1	FLuc counter=89.2*
CC(=O)N(\C=C/C=C/C=C1\Sc2ccccc2C1=O)c1ccccc1	-7.5	80.6*	-1.2	-11.0	-0.5	-1.3	14.8
CN(C)c1ccc(NC(=O)CSc2nc(C3CC3)nc3ccccc23)cc1	-50.8	79.3*	24.7	10.4	1.4	-0.4	44.3*	FLuc counter=54.2*
C/C(=N\NC(=O)c1nnn(-c2nonc2N)c1CSc1ccccc1)c1ccc2c(c1)OCO2	-0.8	54.0*	12.4	-8.0	-1.9	-2.8	17.4
COc1ccccc1CC(=O)N1CCC(CCC(=O)NC2CC2)CC1	10.3	-12.7	10.6	-18.7	0.6	0.5	/
SMILES	aSyn 5UTR inh	Mdm2 MdmX PPI	Jurkat NFkB inh	697 NFkB inh	VIM-2 inh	IMP-1 inh	Mdm2 MdmX conf	others
NC(=O)C1CCN(S(=O)(=O)c2cc3c4c(c2)CCN4C(=O)CC3)CC1	1.3	23.4	8.3	-2.4	/	/	/
Cc1ccc(NC(=O)c2cc3ccccc3o2)cc1S(=O)(=O)N(C)C	/	/	/	/	-2.1	-1.5	/
COc1ccc(N2CCN(C(=O)c3cc4c(C)nc5ccccc5c4o3)CC2)cc1	7.9	30.5	-12.9	-24.4	4.5	0.5	/
O=C(Nc1ccc(-c2csc(Nc3ccc(Cl)cc3)n2)cc1)c1cc([N+](=O)[O-])cc(C(F)(F)F)c1	-19.5	71.2*	6.4	-19.2	/	/	10.7
COc1ccc(-c2cc(-c3n[nH]c(=S)n3-c3cccc4ccccc34)[nH]n2)cc1	6.1	-12.4	-4.0	8.2	-2.5	-0.6	/
CCn1nc([N+](=O)[O-])c(C(C#N)c2nc3cc(C(F)(F)F)ccc3s2)c(Cl)c1=O (configuration not stated)	1.0	76.1*	0.3	13.8	-4.1	-9.3	72.4*	FLuc counter=49.8*
COc1cccc(/C=C2\SC(=S)N(CCCC(=O)N(CCO)c3ccccc3)C2=O)c1	39.4	99.4*	19.6	-12.8	-3.8	-2.7	60.1*	FLuc counter=15.7
COc1cc(C(=O)N/N=C(\Cc2ncc[nH]2)c2ccccc2)cc(OC)c1OC	/	53.6*	1.1	5.0	-4.0	-2.9	50.0*	FLuc counter=23.7
COc1cc2c(cc1OC)C(c1ccccc1)N(C(=O)CCl)CC2 (configuration not stated)	-85.6	100.4*	28.8	-26.7	-0.7	-2.0	8.7
CCOC(=O)C1=C(C)Nc2ccccc2N=C1NC(=O)c1oc2ccccc2c1COC	/	59.0*	-3.1	21.9	/	/	50.0*	FLuc counter=77.2*
COc1ccc2nc(C)cc(N/N=C/c3ccccc3)c2c1	/	100.4*	38.3	-28.0	/	/	25.6
Cc1ccc(-c2nc(CSCC(=O)N3CCN(c4ccccn4)CC3)c(C)o2)cc1	21.7	31.2	-2.3	-24.8	1.2	-2.4	/
Nc1ccc(Br)c2cccnc12	-15.6	11.7	14.4	-3.1	-1.8	-3.2	/
O=C(Nc1cc(Cl)ccc1-n1cncn1)c1ccc([N+](=O)[O-])s1	-10.2	58.4*	6.4	18.6	-2.6	-1.7	32.8
CCN(CC)CCN(C(=O)c1cc2c(ccc3ccccc32)oc1=O)c1nc2cc3c(cc2s1)OCCO3	78.2*	100.3*	-73.8	-93.3	-1.1	1.5	32.6
